Measurements published in PMC7931380 (ACS Omega, 2021).
Read-outs that look alike come from different tables or passages of the source.

Key:
[1] = format: in vivo, human
How it was run: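 Eight healthy men (21–65 y) taking no medicines or vitamins, randomized 1:1, double-blind crossover. After a ≥10 h fast, seated subjects swallowed 500 mg test formulation or 500 mg control (150 mg AA + 350 mg starch) with 240 mL water. Heparinized blood sampled 0.25–24 h post dose, spun 3500 rpm, 4 °C, 10 min; plasma at −20 °C, AA by HPLC; mean ± SD.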

[2] = Particle size and ζ-potential by dynamic light scattering; format: physicochemical; details: 25 °C
How it was run: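 Test-compound-loaded fiber-reinforced phospholipid vesicles were diluted 10-fold in distilled water to avoid scattering artefacts. Size and ζ-potential were then measured by dynamic light scattering on a Zetasizer Nano ZS at 25 °C, with intensity read at a scattering angle of 90.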

[3] = male, human, plasma, po, 150 mg
[4] = plasma vitamin C, single oral dose 500 mg (150 mg AA), fasting, mean ± SD

Cmax [1, 3]: 12300 ± 3800 ng/mL
half-life [1, 3]: 3.14 ± 2.01 h
k el [1, 3]: 8.61e-05 s⁻¹
AUC0–t [1, 4]: 9.38 ± 4.91 mg·h/dL
AUC0–∞ [1, 4]: 9.66 ± 5.02 mg·h/dL
Tmax [1, 4]: 3.56 ± 0.62 h
AUC ([1]; single oral dose): 9.66 mg/dL
AUC0–t ([1]; single oral dose): 9.38 mg/dL
ζ-potential [2]: −20 to 10 mV
Compound: O=C1O[C@H]([C@@H](O)CO)C(O)=C1O [AA, L-ascorbic acid]
